Calls of active or inactive are those of the source. No cut-off for these calls is given here.
Tests used:
KB = test: Cytotoxicity against human KB cells after 72 hrs by MTT assay; assay type: functional, cell-based
In short: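 KB cells seeded at 3 × 10^3 cells/well in DMEM with 10% FBS, amphotericin B (0.5 µg/ml) and kanamycin sulfate (100 µg/mL), 37 °C, 5% CO2. After 24 h, samples in 10% DMSO added; incubated 72 h. MTT (0.5 mg/mL) added for 1.5 h, formazan dissolved in DMSO, absorbance at 540 nm minus 620 nm. % inhibition vs control; etoposide positive control; means with SD, triplicate.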

A549 = test: Cytotoxicity against human A549 cells after 72 hrs by MTT assay; assay type: functional, cell-based; settings: for IC50: A549, 72 h
In short: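 A549 cells exposed 72 h to samples added in 10% DMSO after a 24 h pre-culture at 37 °C, 5% CO2. MTT (0.5 mg/mL) in DMEM for 1.5 h, formazan dissolved in DMSO, absorbance at 540 nm minus 620 nm. % inhibition relative to untreated control gives IC50; etoposide positive control; means with SD from triplicate experiments.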

Row | SMILES | Activity (KB) | Activity (A549) | IC50 (KB) | IC50 (A549)
1 | CC(C)=CCC/C(C)=C/Cc1c([C@@H]2CC(=O)c3c(cc4c(c3O)CCC(C)(C)O4)O2)ccc(O)c1O | inactive | inactive |  | 
2 | COc1cc([C@@H]2c3cc4c(cc3[C@@H](O[C@@H]3O[C@@H]5CO[C@@H](C)O[C@H]5[C@H](O)[C@H]3O)[C@H]3COC(=O)[C@H]23)OCO4)cc(OC)c1O [ETOPOSIDE] |  |  | 1.25 µM | 8.37 µM
3 | CC(C)=CCC/C(C)=C/Cc1c([C@@H]2CC(=O)c3c(cc4c(c3O)C=CC(C)(C)O4)O2)ccc(O)c1O | inactive | inactive |  | 
4 | CC(C)=C/C=C/[C@]1(C)CCc2c([C@@H]3CC(=O)c4c(cc(O)c(CC=C(C)C)c4O)O3)ccc(O)c2O1 | inactive | inactive |  | 
5 | CC(C)=C/C=C/[C@@]1(C)CCc2c([C@@H]3CC(=O)c4c(cc(O)c(CC=C(C)C)c4O)O3)ccc(O)c2O1 | inactive | inactive |  | 
6 | CC(C)=CCC[C@@]1(C)C=Cc2c([C@@H]3CC(=O)c4c(cc(O)c(CC=C(C)C)c4O)O3)ccc(O)c2O1 | inactive | inactive |  | 
7 | CC(C)=CCC[C@]1(C)CCc2c([C@@H]3CC(=O)c4c(cc(O)c(CC=C(C)C)c4O)O3)ccc(O)c2O1 [MACAFLAVANONE G] |  |  | 12.3 µM | 13.4 µM
8 | CC(C)=CCC[C@@]1(C)CCc2c([C@@H]3CC(=O)c4c(cc(O)c(CC=C(C)C)c4O)O3)ccc(O)c2O1 | inactive | inactive |  | 
